Data: ChEMBL document CHEMBL1129690, “Design, synthesis, and structure-activity relationship studies of novel 1-[(1-acyl-4-piperidyl)methyl]-1H-2- methylimidazo[4,5-c]pyridine derivatives as potent, orally active platelet-activating factor antagonists” (J Med Chem, 1996)

Tests used:
Canis familiaris [1] = assay: Inhibition of PAF-induced platelet aggregation in whole blood obtained after 4 hr from dog injected with an intravenous dose of 1 mg/Kg of compound; format: functional, Canis lupus familiaris
Outline: (§1)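 Male Beagle dogs (8-12 kg) dosed once at 1 mg/kg iv. Venous blood drawn before dosing and at 4 and 6 h, anticoagulated with 3.8% citrate (1:9) and diluted 1:1 in saline.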

Oryctolagus cuniculus = species: Oryctolagus cuniculus; assay: Concentration required to inhibit PAF-induced maximum platelet aggregation in rabbit platelet-rich plasma; format: functional
Outline: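 PRP prepared by centrifugation at 250g, 10 min, 4 °C, and diluted with platelet-poor plasma (3000g, 10 min) to 3.5 × 10⁵ platelets/mm³. Aggregation triggered by C-18-PAF at 1.5 × 10^-8 M and read on a dual-channel aggregometer. IC50 from linear regression of at least four points, each the mean of one to three independent experiments.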

Rattus norvegicus = assay: Dose required to reduce the lowering of the arterial blood pressure caused by PAF by 50% after intravenous administration in rats; format: functional; conditions: read-out: ID50 (the source's name)
Outline: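 Rats with both femoral veins catheterized, one for test compound and one for PAF (0.5 µg/kg). Compound given iv in saline (1 mL/kg) 3 min before PAF. Blood pressure monitored; % inhibition of hypotension calculated versus controls. ID50 from linear regression of at least four doses, each the mean of two or more independent experiments.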

Mus musculus [2] = assay: Dosage required to inhibit PAF-induced mortality in mice by 50% through intravenous route; format: functional; conditions: read-out: ID50 (the source's name)
Outline: (§2)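 Male Swiss mice, 22-26 g, groups of 10. Test article given iv (10 mL/kg, saline vehicle) 5 min before, or po (20 mL/kg, 1% Tween 80) 60 min before, tail-vein C-18-PAF 100 µg/kg plus propranolol 1 mg/kg. Mortality scored 2 h after PAF; % inhibition vs vehicle controls. ID50 by linear regression, ≥4 points.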

Mus musculus [3] = assay: Percentage of inhibition by the compound against PAF-induced mortality in mice 5 hr after intravenous administration of 1 mg/Kg; format: functional
Outline: (§3)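 Male Swiss mice given single 1 mg/kg iv dose at time 0. C-18-PAF 100 µg/kg plus propranolol 1 mg/kg injected by lateral tail vein at later times (10-40 mice/time). Deaths scored 2 h after PAF. Percentage inhibition of mortality vs vehicle (saline) controls recorded at each time.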

Mus musculus [4] = assay: Dosage required to inhibit PAF-induced mortality in mice by 50% through oral administration; format: functional; conditions: read-out: ID50 (the source's name); outline: as §2
Mus musculus [5] = assay: Percentage of inhibition by the compound against PAF-induced mortality in mice 3 hr after intravenous administration of 1 mg/Kg; format: functional; outline: as §3
Mus musculus [6] = assay: Percentage of inhibition by the compound against PAF-induced mortality in mice 7 hr after intravenous administration of 1 mg/Kg; format: functional; outline: as §3
Canis familiaris [7] = assay: Inhibition of PAF-induced platelet aggregation in whole blood obtained after 6 hr from dog injected with an intravenous dose of 1 mg/Kg of compound; format: functional, Canis lupus familiaris; outline: as §1
Mus musculus [8] = assay: Compound after an intravenous dose of 0.03 mg/Kg was tested for the inhibition of PAF-induced mortality in mice; format: functional; outline: as §2
Mus musculus [9] = assay: Compound after an intravenous dose of 0.01 mg/Kg was tested for the inhibition of PAF-induced mortality in mice; format: functional; outline: as §2

Row | Compound | Inhibition (Canis familiaris [1]) [%] | IC50 (Oryctolagus cuniculus) [nM] | ED50 (Rattus norvegicus) [mg/kg] | ED50 (Mus musculus [2]) [mg/kg] | inhibition in vivo at 1 mg/kg (Mus musculus [3]) [%] | ED50 (Mus musculus [4]) [mg/kg] | inhibition in vivo at 1 mg/kg (Mus musculus [5]) [%] | inhibition in vivo at 1 mg/kg (Mus musculus [6]) [%] | Inhibition (Canis familiaris [7]) [%] | inhibition in vivo at 0.03 mg/kg (Mus musculus [8]) [%] | inhibition in vivo at 0.01 mg/kg (Mus musculus [9]) [%]
1 | Cc1ncccc1C(C#N)N1CCN(C(=O)CNC(c2ccccc2)c2ccccc2)CC1 (configuration not stated) | 39 | 40 | 0.021 | 0.009 | 15 | 0.3 | 30 | – | – | – | –
2 | Cc1nc2cnccc2n1CC1CCN(C(=O)CC(c2ccccc2)c2ccccc2)CC1 | 100 | 7.6 | – | 0.0008 | 100 | 0.092 | 100 | 100 | 100 | – | –
3 | N#CC(c1cccnc1)C1CCN(C(=O)CNC(c2ccccc2)c2ccccc2)CC1 (configuration not stated) | – | 24 | 0.03 | – | – | 2.6 | – | – | – | – | –
4 | CCOC[C@@H](NC(=O)N1CCC(Cn2c(C)nc3cnccc32)CC1)c1ccccc1 | – | 17 | – | 0.01 | – | 1 | – | – | – | – | –
5 | CCOC(=O)[C@H](NC(=O)N1CCC(Cn2c(C)nc3cnccc32)CC1)c1ccccc1 | – | 150 | 0.069 | 0.02 | – | > 1 | – | – | – | – | –
6 | Cc1nc2cnccc2n1CC1CCN(C(=O)CC(O)(c2ccccc2)C(F)(F)F)CC1 (configuration not stated) | – | 36 | – | 0.0029 | 90 | 0.032 | – | 70 | – | – | –
7 | CCOC(=O)C(CC(=O)N1CCC(Cn2c(C)nc3cnccc32)CC1)c1ccccc1 (configuration not stated) | – | 12 | 0.17 | – | – | – | – | – | – | 45 | –
8 | Cc1nc2cnccc2n1CC1CCN(C(=O)CNC(c2ccccc2)c2ccccc2)CC1 | – | 13 | 0.067 | 0.0041 | – | 1 | – | – | – | – | –
9 | CCOC(=O)[C@H](CC(C)C)NC(=O)N1CCC(Cn2c(C)nc3cnccc32)CC1 | – | 12 | 0.03 | 0.0027 | – | > 1 | – | – | – | – | –
10 | Cc1nc2cnccc2n1CC1CCN(C(=O)N[C@H](C)c2ccccc2)CC1 | 100 | 13 | – | 0.0047 | 56 | 1 | – | 22 | 77 | – | –
11 | Cc1nc2cnccc2n1CC1CCN(C(=O)CC(C)c2ccccc2)CC1 (configuration not stated) | – | 12 | – | 0.003 | – | 1 | – | – | – | – | –
12 | COc1ccccc1CCC(=O)N1CCC(Cn2c(C)nc3cnccc32)CC1 | – | 15 | 0.045 | 0.0033 | – | > 1 | – | – | – | – | –
13 | Cc1nc2cnccc2n1CC1CCN(C(=O)C=C(c2ccccc2)c2ccccc2)CC1 | – | 240 | 0.011 | 0.0037 | – | > 1 | – | – | – | – | –
14 | Cc1nc2cnccc2n1CC1CCN(C(=O)CCc2ccccc2)CC1 | – | 60 | > 5 | 0.013 | – | > 1 | – | – | – | – | –
15 | Cc1nc2cnccc2n1CC1CCN(S(=O)(=O)CC(C)(C)c2ccccc2)CC1 | – | 6.2 | 0.087 | – | – | > 1 | – | – | – | – | 50
16 | COc1ccccc1N(C)CC(=O)N1CCC(Cn2c(C)nc3cnccc32)CC1 | 100 | 14 | 0.063 | 0.0066 | 90 | > 1 | – | 70 | 87 | – | –
17 | Cc1nc2cnccc2n1CC1CCN(C(=O)CC(O)(c2ccccc2)c2ccccc2)CC1 | – | 640 | 0.013 | 0.03 | – | 0.03 | – | – | – | – | –

Row | Compound | Inhibition (Canis familiaris [1]) [%] | IC50 (Oryctolagus cuniculus) [nM] | ED50 (Rattus norvegicus) [mg/kg] | ED50 (Mus musculus [2]) [mg/kg] | inhibition in vivo at 1 mg/kg (Mus musculus [3]) [%] | ED50 (Mus musculus [4]) [mg/kg] | inhibition in vivo at 1 mg/kg (Mus musculus [5]) [%] | inhibition in vivo at 1 mg/kg (Mus musculus [6]) [%] | Inhibition (Canis familiaris [7]) [%] | inhibition in vivo at 0.03 mg/kg (Mus musculus [8]) [%] | inhibition in vivo at 0.01 mg/kg (Mus musculus [9]) [%]
18 | CC/C(=C\C(=O)N1CCC(Cn2c(C)nc3cnccc32)CC1)c1ccccc1 | – | 13 | 0.0054 | – | – | > 1 | – | – | – | 50 | –
19 | Cc1nc2cnccc2n1CC1CCN(C(=O)OCC2(c3ccccc3)CC2)CC1 | – | 35 | – | 0.012 | – | > 1 | – | – | – | – | –
20 | Cc1nc2cnccc2n1CC1CCN(C(=O)NC2(c3ccccc3)CC2)CC1 | – | 17 | – | 0.002 | – | 0.3 | – | – | – | – | –
21 | CCCC(CC(=O)N1CCC(Cn2c(C)nc3cnccc32)CC1)c1ccccc1 (configuration not stated) | – | 11 | – | 0.01 | – | 1 | – | – | – | – | –
22 | CCOC(=O)[C@@H](NC(=O)N1CCC(Cn2c(C)nc3cnccc32)CC1)c1ccccc1 | – | 16 | 0.061 | – | – | > 1 | – | – | – | – | 50
23 | Cc1nc2cnccc2n1CC1CCN(C(=O)NC(c2ccccc2)c2ccccc2)CC1 | – | 8.1 | 0.14 | > 0.03 | – | > 1 | – | – | – | – | –
24 | COC(=O)NC(CC(=O)N1CCC(Cn2c(C)nc3cnccc32)CC1)c1ccccc1 (configuration not stated) | – | 12 | 0.035 | 0.0027 | – | 0.1 | – | – | – | – | –
25 | Cc1nc2cnccc2n1C1CCN(C(=O)CC(c2ccccc2)c2ccccc2)CC1 | – | 100 | 0.41 | – | – | > 3 | – | – | – | – | –
26 | Cc1nc2cnccc2n1CC1CCN(C(=O)CC(C)(C)c2ccccc2)CC1 | 100 | 6.7 | – | 0.0027 | 88 | 1 | – | 50 | 100 | – | –
27 | Cc1nc2cnccc2n1CC1CCN(C(=O)CC(C)(O)c2ccccc2)CC1 (configuration not stated) | 59 | 6.9 | – | 0.0029 | 80 | 1 | – | 60 | 43 | – | –
28 | Cc1nc2cnccc2n1CC1CCN(C(=O)CN(C)c2ccccc2)CC1 | – | 23 | 0.31 | > 0.03 | – | > 1 | – | – | – | – | –
29 | Cc1nc2cnccc2n1CC1CCN(C(=O)N[C@@H](C)c2ccccc2)CC1 | – | 41 | 0.21 | – | – | > 1 | – | – | – | 45 | –
30 | COC/C(=C\C(=O)N1CCC(Cn2c(C)nc3cnccc32)CC1)c1ccccc1 | – | 18 | 0.022 | 0.0079 | – | > 1 | – | – | – | – | –
31 | COC(=O)NC(CC(=O)N1CCC(n2c(C)nc3cnccc32)CC1)c1ccccc1 (configuration not stated) | – | 1300 | 0.56 | – | – | – | – | – | – | – | –
32 | COC(=O)NC(CC(=O)N1CCN(C(C#N)c2cccnc2C)CC1)c1ccccc1 (configuration not stated) | – | 41 | 0.015 | 0.0055 | – | 0.044 | – | – | – | – | –
33 | Cc1nnc2n1-c1sc(CCC(=O)N3CCOCC3)cc1C(c1ccccc1Cl)=NC2 [APAFANT] | 100 | 91 | 0.17 | 0.084 | 27 | 1.24 | 55 | 31 | 55 | – | –
34 | CCOC(=O)[C@H](CC(C)C)N(C)S(=O)(=O)c1ccc(Cn2c(C)nc3cnccc32)cc1 [LEXIPAFANT] | 100 | 3.6 | 0.0037 | 0.0021 | 95 | 0.11 | 100 | 56 | 100 | – | –
